From ChEMBL document CHEMBL1147981, “Small molecule activators of SIRT1 as therapeutics for the treatment of type 2 diabetes” (Nature, 2007)
pEC50: −log10 of the molar value. The source made the active and inactive calls. No cut-off for these calls is given here.

Legend:
Mus musculus [1] = experiment: Reduction of hyperinsulinemia in DIO C57BL/6 mouse model at 100 mg/kg, po after 4 weeks; type: functional, organism-based; parameters: dose 100 mg/kg
Mus musculus [2] = species: Mus musculus; experiment: Reduction of insulin level in chow-fed C57BL/6 mouse; type: functional, organism-based
Mus musculus [3] = experiment: Increase in mitochondrial capacity in DIO C57BL/6 mouse model assessed as citrate synthase activity at 100 mg/kg, po after 10 weeks; type: functional; conditions: in the assay text read “after 11 weeks” for “after 10 weeks”
Procedure, shortened: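 Citrate synthase activity in gastrocnemius and epididymal white adipose tissue after 11 weeks of daily oral dosing in high-fat-fed C57BL/6 mice; five mice per group closest to the group's mean fasting glucose were selected.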

Mus musculus [4] = experiment: Reduction of blood glucose level in diabetic Lep ob/ob mouse model at 100 mg/kg, po after 1 week; type: functional, organism-based; parameters: dose 100 mg/kg
Procedure, shortened: (§1)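 ob/ob mice received at 6 weeks, kept on 60%-fat diet from at least one week before study; ~40-45 g; grouped by body weight and glucose; once-daily oral gavage in 2% HPMC + 0.2% DOSS. One-way ANOVA with Dunnett's test vs control, p<0.05.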

Rattus norvegicus [5] = experiment: Reduction of blood insulin level in po dosed Zucker fa/fa rat after 3 weeks by glucose tolerance test; type: functional
Procedure, shortened: (§2)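 On day 26 of daily oral dosing, fa/fa Zucker rats fasted 5 h, then gavaged with 1 g/kg dextrose; tail-vein glucose at 0, 15, 30, 60, 90 min; plasma for insulin at 0, 15, 30, 60 min.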

Rattus norvegicus [6] = experiment: Increase in glucose infusion rate required to maintain euglycaemia in po dosed Zucker fa/fa rat relative to control; type: functional
Procedure, shortened: (§3)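 Cannulated 10-week-old fa/fa Zucker rats, unrestrained. D-[3-3H]glucose prime 7.5 μCi, then infused at 0.167 μCi/min; basal samples at -10 and 0 min for hepatic glucose production. From 0 min, insulin at 25 mU/kg/min plus variable 50% dextrose infusion; plasma insulin and FFA at 0 and 120 min.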

Rattus norvegicus [7] = experiment: Increase in glucose disposal rate in po dosed Zucker fa/fa rat relative to control; type: functional; procedure, shortened: as §3
Rattus norvegicus [8] = experiment: Increase in insulin-induced glucose disposal rate into skeletal muscle in po dosed Zucker fa/fa rat relative to control; type: functional
Rattus norvegicus [9] = experiment: Increase in insulin sensitivity in po dosed Zucker fa/fa rat assessed as hepatic glucose production relative to control; type: functional, organism-based; procedure, shortened: as §3
Rattus norvegicus [10] = experiment: Increase in adipose insulin sensitivity in po dosed Zucker fa/fa rat assessed as plasma free fatty acid level relative to control; type: functional; procedure, shortened: as §3
Rattus norvegicus [11] = species: Rattus norvegicus; experiment: Reduction in hepatic gluconeogenesis in Zucker fa/fa rat assessed as glucose response by pyruvate tolerance test relative to control; type: functional, organism-based
Procedure, shortened: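 Day 22 of daily oral dosing in fa/fa Zucker rats: after overnight fast, sodium pyruvate 1 g/kg ip in 0.9% NaCl; tail-vein glucose at 0, 30, 40, 50, 60 and 90 min.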

[12] = biological target: T1, NAD-dependent protein deacetylase sirtuin-1 (Homo sapiens) (UniProt Q96EB6); experiment: Activation of human SIRT1 assessed as decrease in Km of enzyme for acetylated peptide substrate by mass spectrometry assay
T1 sequence (whole entry): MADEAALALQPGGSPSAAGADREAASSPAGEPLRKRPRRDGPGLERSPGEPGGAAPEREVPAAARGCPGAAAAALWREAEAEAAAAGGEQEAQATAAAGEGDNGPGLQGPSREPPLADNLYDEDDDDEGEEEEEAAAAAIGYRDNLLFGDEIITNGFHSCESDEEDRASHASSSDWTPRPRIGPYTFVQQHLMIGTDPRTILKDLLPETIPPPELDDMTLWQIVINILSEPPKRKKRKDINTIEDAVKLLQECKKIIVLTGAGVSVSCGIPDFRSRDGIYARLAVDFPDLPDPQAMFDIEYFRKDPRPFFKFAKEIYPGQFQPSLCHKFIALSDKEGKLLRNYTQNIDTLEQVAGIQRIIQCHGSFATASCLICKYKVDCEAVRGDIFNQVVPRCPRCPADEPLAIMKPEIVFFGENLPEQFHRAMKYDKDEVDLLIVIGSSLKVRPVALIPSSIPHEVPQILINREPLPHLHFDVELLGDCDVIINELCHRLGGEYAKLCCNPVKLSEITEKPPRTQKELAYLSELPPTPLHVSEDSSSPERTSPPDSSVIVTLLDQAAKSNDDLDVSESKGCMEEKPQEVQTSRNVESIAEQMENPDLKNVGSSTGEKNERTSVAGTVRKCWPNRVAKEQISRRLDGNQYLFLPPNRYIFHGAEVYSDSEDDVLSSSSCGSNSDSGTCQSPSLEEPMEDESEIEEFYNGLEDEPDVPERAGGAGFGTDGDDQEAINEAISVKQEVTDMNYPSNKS

Mus musculus [13] = experiment: Reduction of glucose levels in DIO C57BL/6 mouse model at 100 mg/kg, po during insulin tolerance test; type: functional, organism-based; parameters: dose 100 mg/kg
Procedure, shortened: (§4)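 Male C57BL/6 mice, started at nine weeks, fed 60%-fat diet until mean weight ~40 g; 6-10 per group; once-daily oral gavage in 2% HPMC + 0.2% DOSS. Fed glucose at 2, 4, 6, 8, 10 weeks; IPGTT after 5 weeks; ITT after 10 weeks. One-way ANOVA with Dunnett's test vs control, p<0.05.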

Mus musculus [14] = experiment: Effect on body weight in diabetic Lep ob/ob mouse model at 100 mg/kg, po; type: functional, organism-based; parameters: dose 100 mg/kg; procedure, shortened: as §1
Rattus norvegicus [15] = experiment: Reduction of blood glucose level in po dosed Zucker fa/fa rat assessed as glucose level after 3 weeks by glucose tolerance test; type: functional; procedure, shortened: as §2
[16] = biological target: T1, NAD-dependent protein deacetylase sirtuin-1 (Homo sapiens); experiment: Activation of human SIRT1-D (219-664) construct by mass spectrometry assay relative to control
[17] = biological target: T1, NAD-dependent protein deacetylase sirtuin-1 (Homo sapiens); experiment: Activation of human SIRT1-F (230-664) construct by mass spectrometry assay relative to control
[18] = biological target: T1, NAD-dependent protein deacetylase sirtuin-1 (Homo sapiens); experiment: Activation of human SIRT1-G (235-664) construct by mass spectrometry assay relative to control
[19] = biological target: T1, NAD-dependent protein deacetylase sirtuin-1 (Homo sapiens); experiment: Activation of human SIRT1-H (240-664) construct by mass spectrometry assay relative to control
[20] = biological target: T1, NAD-dependent protein deacetylase sirtuin-1 (Homo sapiens); experiment: Activation of human SIRT1 expressed in Escherichia coli BL21 by mass spectrometry assay
[21] = biological target: T2, NAD-dependent protein deacetylase sirtuin-2 (Homo sapiens, UniProt Q8IXJ6); experiment: Activation of SIRT2 by mass spectrometry assay
T2 sequence (Q8IXJ6 whole entry): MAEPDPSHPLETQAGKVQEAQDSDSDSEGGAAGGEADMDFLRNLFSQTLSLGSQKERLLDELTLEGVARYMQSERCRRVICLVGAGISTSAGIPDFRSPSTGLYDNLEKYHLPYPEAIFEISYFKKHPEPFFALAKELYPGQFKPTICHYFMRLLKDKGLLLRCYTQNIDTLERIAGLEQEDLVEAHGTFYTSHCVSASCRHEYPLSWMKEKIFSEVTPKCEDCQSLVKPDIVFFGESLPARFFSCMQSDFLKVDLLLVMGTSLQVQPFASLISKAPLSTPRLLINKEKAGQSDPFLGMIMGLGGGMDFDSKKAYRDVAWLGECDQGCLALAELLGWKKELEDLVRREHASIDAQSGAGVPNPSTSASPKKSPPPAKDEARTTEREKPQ

[22] = biological target: T3, NAD-dependent protein deacetylase sirtuin-3, mitochondrial (Homo sapiens, UniProt Q9NTG7); experiment: Activation of SIRT3 by mass spectrometry assay
T3 sequence (Q9NTG7 whole entry): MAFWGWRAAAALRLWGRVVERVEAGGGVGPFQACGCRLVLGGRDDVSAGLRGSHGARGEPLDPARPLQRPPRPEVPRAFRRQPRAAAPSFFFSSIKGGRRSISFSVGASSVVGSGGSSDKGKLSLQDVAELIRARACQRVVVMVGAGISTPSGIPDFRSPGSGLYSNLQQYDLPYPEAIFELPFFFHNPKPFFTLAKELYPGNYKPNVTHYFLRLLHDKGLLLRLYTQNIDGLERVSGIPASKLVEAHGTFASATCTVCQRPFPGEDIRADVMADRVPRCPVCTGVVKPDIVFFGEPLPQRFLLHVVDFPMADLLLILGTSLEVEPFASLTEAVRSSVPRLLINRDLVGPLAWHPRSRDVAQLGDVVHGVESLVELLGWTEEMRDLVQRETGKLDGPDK

[23] = biological target: T1, NAD-dependent protein deacetylase sirtuin-1 (Homo sapiens); experiment: Activation of SIRT1 in human U2OS cells assessed as decrease in p53 deacetylation level at 0.10 uM; type: cell-based
Procedure, shortened: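 U-2 OS cells seeded 1.5 × 10⁴/well; compounds in DMSO added after 24 h, then doxorubicin 1 μg/ml final to induce p53. Fixed, permeabilized, immunostained for Ac-Lys382-p53 and beta-tubulin, infrared scan; background-corrected acetyl signal normalized to tubulin, then to vehicle as % acetylated p53. Replicate plates co-treated with a SIRT1-specific inhibitor.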

[24] = biological target: T1, NAD-dependent protein deacetylase sirtuin-1 (Homo sapiens); experiment: Activation of human SIRT1-A (156-664) construct by mass spectrometry assay relative to control
[25] = biological target: T1, NAD-dependent protein deacetylase sirtuin-1 (Homo sapiens); experiment: Activation of human SIRT1-B (172-664) construct by mass spectrometry assay relative to control
[26] = biological target: T1, NAD-dependent protein deacetylase sirtuin-1 (Homo sapiens); experiment: Activation of human SIRT1-C construct by mass spectrometry assay relative to control
[27] = biological target: T1, NAD-dependent protein deacetylase sirtuin-1 (Homo sapiens); experiment: Activation of human SIRT1-E (225-664) construct by mass spectrometry assay relative to control
[28] = Bioavailability in C57BL/6 mouse at 100 mg/kg/day, po; type: ADME, organism-based; conditions: in vivo
Procedure, shortened: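 Male C57BL/6 mice (18-22 g, 3 per group per time point). Oral dosing by gavage in 2% HPMC + 0.2% DOSS, compared with tail-vein iv dosing in 10% ethanol/40% PEG/50% water.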

[29] = Terminal half life in C57BL/6 mouse at 100 mg/kg/day, po; type: ADME, organism-based; parameters: route oral; conditions: in vivo
Procedure, shortened: (§5)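 Oral gavage in 2% HPMC + 0.2% DOSS (hydrochloride salt) to male C57BL/6 mice, 18-22 g, 3 per dose group per time point; blood taken at 5, 30, 120 and 360 min after dosing after CO2 sacrifice; plasma drug levels measured.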

[30] = AUC in C57BL/6 mouse at 100 mg/kg/day, po; type: ADME, organism-based; parameters: route oral; conditions: plasma; procedure, shortened: as §5
[31] = Bioavailability in Sprague-Dawley rat administered at 10 mg/kg, iv; type: ADME, organism-based; conditions: in vivo
[32] = Terminal half life in Sprague-Dawley rat at 100 mg/kg/day, po; type: ADME, organism-based; parameters: route oral; conditions: in vivo
[33] = AUC in Sprague-Dawley rat at 100 mg/kg/day, po; type: ADME, organism-based; parameters: route oral; conditions: plasma
Mus musculus [34] = experiment: Reduction of fasting blood glucose in DIO C57BL/6 mouse model at 100 mg/kg, po assessed as glucose level by glucose tolerance test; type: functional; procedure, shortened: as §4

Activity [12]: Active | Activity [16]: 1.3 | Activity [17]: 1.5 | Activity [18]: 1.9 | Activity [19]: 2 | Activity [20]: 781% | pEC50 [21]: 4.43 | pEC50 [22]: < 3.52 | Activity [23]: Active | Activity [24]: 5.9 | Activity [25]: 5.8 | Activity [26]: 5.6 | Activity [27]: 1.6 | bioavailability [28]: 50% | half-life [29]: 5 h | AUC [30]: 7890 ng·h/mL | bioavailability [31]: 25% | half-life [32]: 8.4 h | AUC [33]: 3710 ng·h/mL
SMILES: O=C(Nc1ccccc1-c1cn2c(CN3CCNCC3)csc2n1)c1cnc2ccccc2n1
Activity (Mus musculus [1]): Active | Activity (Mus musculus [2]): inactive | Activity (Mus musculus [3]): 15% | Activity (Mus musculus [4]): Active | Activity (Rattus norvegicus [5]): 25 ng/min/dL | Activity (Rattus norvegicus [6]): 35% | Activity (Rattus norvegicus [7]): 20% | Activity (Rattus norvegicus [8]): 55% | Activity (Rattus norvegicus [9]): Active | Activity (Rattus norvegicus [10]): 40% | Activity (Rattus norvegicus [11]): Active | Activity (Mus musculus [13]): Active | Activity (Mus musculus [14]): inactive | Activity (Rattus norvegicus [15]): 2490 mg/min/dL | Activity (Mus musculus [34]): 462 mg/h/dL
